The results in this text go back to ChEMBL document CHEMBL3232879, “4,5,6,7-Tetrahydro-isoxazolo-[4,5-c]-pyridines as a new class of cytotoxic Hsp90 inhibitors” (Eur J Med Chem, 2014).

Assay [1] deals with T1, Protein deacetylase HDAC6 (Homo sapiens, UniProt Q9UBN7).
T1 sequence (Q9UBN7 whole entry): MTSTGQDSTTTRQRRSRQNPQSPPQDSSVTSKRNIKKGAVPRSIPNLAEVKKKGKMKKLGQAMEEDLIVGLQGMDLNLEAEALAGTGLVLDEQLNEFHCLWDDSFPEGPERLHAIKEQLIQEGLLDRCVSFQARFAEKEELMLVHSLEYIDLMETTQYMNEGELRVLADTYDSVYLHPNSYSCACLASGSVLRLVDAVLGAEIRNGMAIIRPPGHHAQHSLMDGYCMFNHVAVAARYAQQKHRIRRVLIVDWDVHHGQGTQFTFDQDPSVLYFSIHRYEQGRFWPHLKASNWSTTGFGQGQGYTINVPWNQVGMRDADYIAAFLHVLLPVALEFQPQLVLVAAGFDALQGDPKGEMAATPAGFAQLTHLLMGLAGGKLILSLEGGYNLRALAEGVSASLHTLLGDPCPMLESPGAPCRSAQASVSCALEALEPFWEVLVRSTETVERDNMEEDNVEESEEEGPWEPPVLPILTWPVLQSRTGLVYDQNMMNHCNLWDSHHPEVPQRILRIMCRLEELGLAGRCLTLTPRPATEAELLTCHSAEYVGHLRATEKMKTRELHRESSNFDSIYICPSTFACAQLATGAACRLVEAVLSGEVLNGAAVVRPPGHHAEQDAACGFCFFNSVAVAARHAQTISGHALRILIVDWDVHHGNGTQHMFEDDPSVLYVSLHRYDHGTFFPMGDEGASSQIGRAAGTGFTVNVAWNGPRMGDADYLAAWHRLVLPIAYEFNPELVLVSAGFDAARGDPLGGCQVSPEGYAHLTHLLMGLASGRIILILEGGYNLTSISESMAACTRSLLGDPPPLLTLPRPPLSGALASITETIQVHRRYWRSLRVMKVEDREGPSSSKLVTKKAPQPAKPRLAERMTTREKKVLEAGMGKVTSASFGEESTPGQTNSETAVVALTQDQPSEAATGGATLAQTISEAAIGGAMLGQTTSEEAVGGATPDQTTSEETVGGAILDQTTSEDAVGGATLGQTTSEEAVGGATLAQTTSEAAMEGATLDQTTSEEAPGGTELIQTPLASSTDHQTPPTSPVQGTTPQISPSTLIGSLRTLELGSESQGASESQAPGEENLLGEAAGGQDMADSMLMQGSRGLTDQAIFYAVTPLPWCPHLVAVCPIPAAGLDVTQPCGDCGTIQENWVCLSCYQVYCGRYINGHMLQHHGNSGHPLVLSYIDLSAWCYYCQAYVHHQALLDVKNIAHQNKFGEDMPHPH
The assay is described as follows: Inhibition of human HDAC-6 using RHKK(Ac) as substrate.

For a further assay, the system named is NCI-H460. Briefly: Cytotoxicity against human NCI-H460 cells assessed as growth inhibition after 72 hrs by sulforhodamine B assay. In kind it is functional, cell-based. Conditions: NCI-H460, 72 h. In a few lines:
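Log-phase NCI-H460 cells seeded, drug added 24 h later, exposed 72 h. Survival read by sulforhodamine B staining. IC50 fitted by curve analysis as the concentration halving cell number relative to untreated controls.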
(In general: Sulforhodamine B stains cellular protein and so reports cell mass.)

A word on the IC50: it is the midpoint of a concentration-inhibition curve. As to `CC(C)c1cc(C(=O)N2CCc3onc(C(=O)NCCCCCCC(=O)NO)c3C2)c(O)cc1O`, the IC50 in assay [1] is 4.1 nM; with NCI-H460, 3900 nM.
